Laboratory results from ChEMBL document CHEMBL1641448, “2-Hydroxycurcuminoid induces apoptosis of human tumor cells through the reactive oxygen species-mitochondria pathway” (2011).
Active and inactive are the calls of the source. The calls are words filed in the database; no cut-off is given here.

Tests used:
[1] = tested on: SW-620; assay: Induction of ROS generation in human SW620 cells at 20 uM after 2 hrs relative to control; type: functional
In short: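 SW620 cells were treated for 2 h. Intracellular ROS was read fluorimetrically with the DCF-DA probe (excitation 485 nm, emission 535 nm) and compared with DMSO-treated cells.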

[2] = tested on: SW-620; assay: Cytotoxicity against human SW620 cells after 48 hrs […]; type: functional; details: SW-620, 48 h
In short: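 SW620 human colorectal tumor cells were exposed to a range of concentrations for 48 h. Cells were counted and GI50 was derived from growth inhibition.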

[3] = tested on: HCT-116; assay: Cytotoxicity against human HCT116 cells after 48 hrs by WST1 assay; type: functional, cell-based
[4] = tested on: DLD-1; assay: Cytotoxicity against human DLD1 cells after 48 hrs by WST1 assay; type: functional, cell-based
[5] = tested on: SW-620; assay: Induction of apoptosis in human SW620 cells assessed as late apoptotic cells at 10 uM by annexin-V/propidium iodide staining; type: functional
In short: (§1)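 SW620 cells were treated for 48 h with or without 1 mM NAC. Cells were stained with annexin V and propidium iodide, and the apoptotic distribution was determined by flow cytometry.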

[6] = tested on: SW-620; assay: Induction of apoptosis in human SW620 cells assessed as late apoptotic cells at 20 uM by annexin-V/propidium iodide staining; type: functional; in short: as §1
[7] = tested on: SW-620; assay: Induction of apoptosis in human SW620 cells assessed as late apoptotic cells at 10 uM by annexin-V/propidium iodide staining in presence of N-acetyl-cysteine; type: functional; in short: as §1
[8] = tested on: SW-620; assay: Induction of apoptosis in human SW620 cells assessed as PARP degradation at 10 uM by fluorescence microscopy; type: functional, cell-based
[9] = tested on: SW-620; assay: Induction of apoptosis in human SW620 cells assessed as caspase 3 activation at 10 uM by fluorescence microscopy; type: functional, cell-based
[10] = tested on: SW-620; assay: Induction of apoptosis in human SW620 cells assessed as PARP degradation at 10 uM by fluorescence microscopy in presence of N-acetyl-cysteine; type: functional, cell-based
[11] = tested on: SW-620; assay: Induction of apoptosis in human SW620 cells assessed as caspase 3 activation at 10 uM by fluorescence microscopy in presence of N-acetyl-cysteine; type: functional, cell-based
[12] = tested on: SW-620; assay: Induction of apoptosis in human SW620 cells assessed as decrease in mitochondrial membrane potential after 6 to 12 hrs; type: functional, cell-based
In short: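 Mitochondrial membrane potential in SW620 cells was followed as the red:green ratio (A590:A520) over 6–12 h of treatment.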

[13] = tested on: SW-620; assay: Induction of apoptosis in human SW620 cells assessed as release of mitochondrial cytochrome c release to cytosol upto 48 hrs; type: functional, cell-based
In short: (§2)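 SW620 cells were treated for the indicated time intervals. Cytosolic and membrane fractions were separated by subcellular fractionation, and Bax and cytochrome c levels in each fraction were read by Western blot.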

[14] = tested on: SW-620; assay: Induction of apoptosis in human SW620 cells assessed as increase in translocation of Bax to cytosol upto 48 hrs; type: functional, cell-based; details: in the assay text read “to membrane fraction” for “to cytosol”; in short: as §2
[15] = tested on: SW-620; assay: Induction of cell cycle arrest in human SW620 cells assessed as accumulation at G2/M phase at 10 uM after 15 hrs by propidium iodide cytofluorimetric analysis; type: functional, cell-based
[16] = tested on: MCF-10A; assay: Induction of cell cycle arrest in human MCF10A cells assessed as accumulation at G0/G1 phase at 10 uM after 15 hrs by propidium iodide cytofluorimetric analysis; type: functional, cell-based
[17] = tested on: MDA-MB-231 (Homo sapiens); assay: Induction of apoptosis in human MDA-MB-231 cells assessed as change in cell morphology at 10 uM by fluorescence microscopy
[18] = tested on: MDA-MB-231 (Homo sapiens); assay: Induction of apoptosis in human MDA-MB-231 cells assessed as change in cell morphology at 10 uM by fluorescence microscopy in presence of N-acetyl-cysteine
[19] = tested on: MDA-MB-231; assay: Induction of ROS generation in human MDA-MB-231 cells at 20 uM by fluorescence microscopy in presence of N-acetyl-cysteine; type: functional, cell-based

Q: With `O=C(/C=C(O)/C=C/c1ccccc1O)/C=C/c1ccccc1O` as the molecule, how does the “fold change (FC)” value [1] read?
A: 1.5

Q: And the GI50 [2]?
A: 35 µM

Q: What does the source list for `CC(=O)C(C)(C)C(=O)/C=C/c1ccccc1O`?
A: fold change (FC) [1]: 1.5; GI50 [2]: 40 µM

Q: How did the “fold change (FC)” value [1] turn out when `CC(=O)/C=C/c1ccccc1O` was run?
A: 1.5

Q: What does the source list for `CC(C)(C(=O)/C=C/c1ccccc1O)C(=O)/C=C/c1ccccc1O`?
A: fold change (FC) [1]: 1.5; GI50 [2]: 7 µM; Activity [3]: Active; Activity [4]: Active; Activity [5]: 73.53%; Activity [6]: 78.77%; Activity [7]: 24.25%; Activity [8]: Active; Activity [9]: Active; Activity [10]: inactive; Activity [11]: inactive; Activity [12]: Active; Activity [13]: Active; Activity [14]: Active; Activity [15]: Active; Activity [16]: Active; Activity [17]: Active; Activity [18]: inactive

Q: How did the “fold change (FC)” value [1] turn out when `O=C/C=C/c1ccccc1O` [2-HYDROXYCINNAMALDEHYDE] was run?
A: 1.5

Q: And the GI50 [2]?
A: 15 µM

Q: And the Activity [19]?
A: inactive

Q: For `COc1cc(/C=C/C(=O)C(C)(C)C(=O)/C=C/c2ccc(O)c(OC)c2)ccc1O`, which GI50 [2] is on record?
A: 7 µM

Q: Which GI50 [2] does the source give for `COc1cc(/C=C/C(=O)CC(=O)/C=C/c2ccc(O)c(OC)c2)ccc1O` [CURCUMIN] here?
A: 32 µM

Q: `CC(=O)/C=C(O)/C=C/c1ccccc1O` was tested. Which “fold change (FC)” value [1] did it give?
A: 1.5

Q: `CC(C)C(=O)/C=C/c1ccccc1O` was tested. Which “fold change (FC)” value [1] did it give?
A: 1.5
